Among the data in the RNAGym collection of RNA variant scans (doi:10.1126/science.aae0568) are yeast fitness values, retold here.

B1: tRNA (parent)
chain: GUUCCGUUGGCGUAAUGGUAACGCGUCUCCCUCCUAAGGAGAAGACUGCGGGUUCGAGUCCCGUACGGAACG

Variants at the floor of the assay were thinned out. Where only a bound is given, the exact number is not on record here.

The variants in this data set derive from B1. Nature of the data set: yeast fitness relative to wild type (ratio to wild type); higher = fitter; tRNA-Arg(CCU), competitive growth, 37 C, YPD. An outline of the steps: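 Variants of the tRNA-Arg(CCU) gene were chemically synthesised with a 3% per-site mutation rate across 69 sites and placed at the native genomic locus in Saccharomyces cerevisiae. Six parallel replicates of the pooled strains were competed in YPD at 37°C for 24 hours, and gene amplicons from the start and end populations were read by 100-nucleotide paired-end sequencing. Darwinian fitness relative to wild type was derived from changes in genotype frequencies. Genotypes required ≥ 100 starting reads, and estimates < 0.5 were set to 0.5.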
As for G10A G68A, the yeast fitness turned out to be 0.753.

Consider U7C C27A G51C C60U A69C, for which the yeast fitness was not above 0.5.

Regarding C27U C62U A65U, the yeast fitness was 0.718.

As to C5G G41C C49U, the yeast fitness is 0.543.

As for C4U C11G A45U C49U C61G, the yeast fitness is not above 0.5.

Take G6A U59C: the yeast fitness amounted to 0.893.

For C5U C46G C62U, the yeast fitness was found to be 0.697.

C11A U32A C33U U47A G63A: the yeast fitness was not above 0.5.

With A21G G68A, the yeast fitness was found to be 1.01.

For C31A C33G A36U C66U, the yeast fitness is not above 0.5.

Regarding G10C G51A, the yeast fitness was found to be 0.585.

Regarding C4U C5A U13A C31U C34U, the yeast fitness worked out at 0.544.

For the variant U59G G67C, the yeast fitness was found to be 0.659.

In the case of C4A C31G C62U, the yeast fitness turned out to be 0.71.

For G39C G48C G52C, the yeast fitness is not above 0.5.

In the case of C24G A36G G39C C55U C66U, the yeast fitness is not above 0.5.

C5U U7G: the yeast fitness was 0.894.

In the case of U7A C27A G50C C60U A70C, the yeast fitness is not above 0.5.

C5U C31U G48C: the yeast fitness is 0.682.

For C31U A36U A45C C62U, the yeast fitness was not above 0.5.

C24G C27U G52C: the yeast fitness is 0.566.

As to G6C U8C G58C G67A, the yeast fitness was not above 0.5.

On to U2A C60G A70C, for which the yeast fitness stood at 0.532.

In the case of U26G C46G A65C, the yeast fitness is 0.563.

As to C22U C30U U47A C62U, the yeast fitness was not above 0.5.

As to U7C U64G, the yeast fitness is 0.809.

As to G48A A57G, the yeast fitness was 0.972.

Take A20C U64C: the yeast fitness turned out to be 0.984.

Turning to U19A A36C A40G A57C, the yeast fitness was not above 0.5.

With A21G U54A C62U A65G G68A, the yeast fitness is not above 0.5.

As to U13G C24A A45G C55G, the yeast fitness was determined as 0.622.

As for G9A C49U A65U, the yeast fitness stood at 0.651.

For the variant A14C C24G, the yeast fitness was 0.579.

A36G A65G: the yeast fitness is 0.831.

C24U G51A A57U: the yeast fitness is not above 0.5.

For U2A G10A U26A C66U, the yeast fitness was not above 0.5.

Turning to C22A C24G A36G G39C C66U, the yeast fitness was not above 0.5.

Take U3A C11G A14C C62U G63A: the yeast fitness is not above 0.5.

Regarding C49A, the yeast fitness was 0.759.

Regarding C5G G6A C29U C33G G38A G67U, the yeast fitness was not above 0.5.

On to A20G U28A U53A, for which the yeast fitness was not above 0.5.

As to C4G A15G G23A C34G, the yeast fitness is 0.538.

As for C5G C11A A21G, the yeast fitness was 0.581.

U28G C62U: the yeast fitness came out at 0.737.

As to C11A C29A A42G, the yeast fitness is not above 0.5.

In the case of U2C U16G C66A, the yeast fitness was not above 0.5.

As for C27A A42C A57G, the yeast fitness was not above 0.5.

On to G10U G17A C24A C61G, for which the yeast fitness is not above 0.5.

G12A C27A: the yeast fitness worked out at 0.844.

Consider U2G G9C, for which the yeast fitness stood at 0.755.

On to G9A C11G A40U G56A, for which the yeast fitness is not above 0.5.

On to G6A U8C G23A A57C, for which the yeast fitness was not above 0.5.

For the variant C61A A65G, the yeast fitness stood at 0.595.

As to A42U U54C, the yeast fitness amounted to 0.897.

As to U7C C61U U64A A69G, the yeast fitness is 0.535.

C11G U53C: the yeast fitness amounted to 0.584.

Turning to C29G C30U C31G C49U G50C, the yeast fitness is not above 0.5.

Turning to G38C A40U G67A, the yeast fitness is not above 0.5.

As to U26A A43C G52U C55A, the yeast fitness is not above 0.5.

As for U28C C46U G51C A70C, the yeast fitness is not above 0.5.

Consider C4G A21C C22U, for which the yeast fitness came out at 0.626.

Turning to G48A U59C, the yeast fitness came to 0.934.

For G9C A37C C46U U53A, the yeast fitness is not above 0.5.

As to C34U C49U U53C, the yeast fitness was not above 0.5.

Regarding G6A C22G C31U, the yeast fitness came to 0.771.

For C5U A21U C33U C62U A70C, the yeast fitness was not above 0.5.

For the variant G12A C66A, the yeast fitness is 0.654.

U3A U19A: the yeast fitness was 1.02.

With U7A A40U G67A, the yeast fitness is not above 0.5.

Regarding C4A C5U G17A G52C, the yeast fitness stood at 0.581.

Turning to G9A U26A U28C C55U G58A U59C, the yeast fitness was 0.555.

For the variant C4G C22U G38C, the yeast fitness is not above 0.5.

Regarding C5G A36U G67A, the yeast fitness is 0.571.

As to G12A G23A U35G A36G A57C C62U, the yeast fitness was not above 0.5.

Turning to C29G U47G, the yeast fitness was 0.707.

As to C27G A36U C46U G67A, the yeast fitness was determined as 0.54.

As to A37G G44C A57U G63C, the yeast fitness is not above 0.5.

As for C11G U16A C30A, the yeast fitness was 0.583.

With C11A G56A, the yeast fitness worked out at 0.739.

With C11A U13C C27A C60G A65G, the yeast fitness is not above 0.5.

For G10C A15C C29G G48A, the yeast fitness came to 0.643.

Consider A15C C31G C49U U64C G67A, for which the yeast fitness was not above 0.5.

Take U2C G38A C55A: the yeast fitness was not above 0.5.

As for C46G C60G, the yeast fitness worked out at 0.715.

As to C22U A40C C66U, the yeast fitness came to 0.523.

For C5G U16A C31G A65U C66A, the yeast fitness was not above 0.5.

Take C31U A42G C62U: the yeast fitness was 0.583.

With C4G C5U G68A, the yeast fitness worked out at 0.602.

As to C4U C27U A43G, the yeast fitness is 0.649.

On to G17A A21C C27U C33A A37C, for which the yeast fitness was 0.566.

Regarding U13A C24U U59C, the yeast fitness was determined as 0.55.

U3C G9A A69C: the yeast fitness is 0.905.

On to U26A C49G A70C, for which the yeast fitness came to 0.574.

As to U3A A36U U53G, the yeast fitness is 0.619.

Turning to G6C C29G C66U, the yeast fitness came out at 0.565.

For U7G A36G A45U, the yeast fitness is not above 0.5.

For U8A C11G A65G, the yeast fitness was 0.857.

G9A C11G U32G A45G C49U U53A: the yeast fitness was 0.549.

G9C C34A A57U: the yeast fitness is not above 0.5.

Turning to U13A A43G U53G, the yeast fitness is not above 0.5.

Take C5A C33A A65U: the yeast fitness was not above 0.5.

Regarding U28C C55G C60A, the yeast fitness is not above 0.5.

On to A14G A42C G50C C66U, for which the yeast fitness is not above 0.5.

Consider U16C U32G C49G C55A, for which the yeast fitness is not above 0.5.

Regarding C31A G63C, the yeast fitness was 0.62.

Take A40C C60G C62G: the yeast fitness was not above 0.5.

With C4G G58A, the yeast fitness was 1.05.

Consider C11G C29G, for which the yeast fitness turned out to be 0.84.

On to U16A C22G C34U G51A, for which the yeast fitness is not above 0.5.

For C24G C30U, the yeast fitness was found to be 0.553.

With U59C G68C, the yeast fitness is 0.765.

As for C4U U64A A70U, the yeast fitness turned out to be 0.66.

For the variant C4A G6A G23A C49A U59C C62U A65U A70C, the yeast fitness is not above 0.5.

Turning to U2C G17C G23C G25C U35A A42U A70G, the yeast fitness is not above 0.5.

As for U54G C66U, the yeast fitness amounted to 0.653.

Regarding G12C U28G, the yeast fitness came to 0.696.

In the case of C5G G12A C46U G52C, the yeast fitness was found to be 0.61.

Turning to C27A C66A, the yeast fitness was found to be 0.565.

Take G23C U26C C27U C46U A69C: the yeast fitness is not above 0.5.

For U7A U16C G17A C29U C31A U35C C66G G67U, the yeast fitness was not above 0.5.

For the variant C4G U13A A21C U35A A65C, the yeast fitness is not above 0.5.

With U19C C30A, the yeast fitness stood at 1.03.

On to C4U A43C G51A G68U, for which the yeast fitness is 0.623.

Take C11U U35A G38A: the yeast fitness is 0.51.

As for U47A G50C, the yeast fitness was 0.69.

As for G25C C46G C49U U64G, the yeast fitness is not above 0.5.

For the variant U2C A14G C46U, the yeast fitness was determined as 0.669.

Consider U16A C33U G38C, for which the yeast fitness stood at 0.625.

Regarding C49U G56C, the yeast fitness came to 0.58.

As for A14G A40G A42U G67C, the yeast fitness worked out at 0.665.

As for G23C C30G C49U A65C, the yeast fitness was not above 0.5.

Take U26A C29G G58A A70C: the yeast fitness was 0.631.

Take A14G C27G C31U: the yeast fitness stood at 0.501.

Take A20G G56U A65G: the yeast fitness amounted to 0.587.

C5U G23A U35A: the yeast fitness is not above 0.5.

In the case of G41A C55G, the yeast fitness was determined as 0.605.

As for A36U G63C, the yeast fitness is not above 0.5.

As to C5A A15C C62U, the yeast fitness is not above 0.5.

For G9C A20G G50C, the yeast fitness was not above 0.5.

Take A40G A69C: the yeast fitness came to 0.861.

Take C11G A20G U53C: the yeast fitness was not above 0.5.

Turning to U26A G44C G68C, the yeast fitness came to 0.563.

For the variant C22G G38U A42U, the yeast fitness is not above 0.5.

As for G23A C33U A69U, the yeast fitness was not above 0.5.

As to A21C U26C C34G G44A C46A C55G G58A U59C A69U, the yeast fitness was 0.625.

Consider U2C U8G A20G U32G U35A, for which the yeast fitness was not above 0.5.

Consider G10A U54A C55G, for which the yeast fitness is not above 0.5.

Turning to U3A G41A, the yeast fitness was 0.754.

On to C22U C30U, for which the yeast fitness turned out to be 0.758.

As for C5G G9A A43G G48C A69C, the yeast fitness is not above 0.5.

As to A20U A65G, the yeast fitness was 0.986.

With U16C U19C A65G, the yeast fitness is 1.05.

On to C27U C46U G67U, for which the yeast fitness was determined as 0.626.

On to C11G C30G A37U G41A U53C A69U, for which the yeast fitness was 0.516.

Regarding G10A G52A A57G C66U, the yeast fitness was not above 0.5.

As for C4A U16C G17A C62A, the yeast fitness is not above 0.5.

For the variant U3C G39C A43G G44C A45U C49G G67C, the yeast fitness is not above 0.5.

With G18A C49G, the yeast fitness worked out at 0.74.

Regarding G18C C29G U47C, the yeast fitness was not above 0.5.

Regarding C22A U35A A37G G58A, the yeast fitness was not above 0.5.

With C31A G48A, the yeast fitness is 0.764.

On to C29A C61G, for which the yeast fitness was not above 0.5.

For the variant U3A G9C C33G A42U A43U A65C G68C, the yeast fitness was not above 0.5.

For C5A C60U C66U, the yeast fitness was not above 0.5.

As to U26C C61A C66U, the yeast fitness was determined as 0.525.

A37U U47G A57C: the yeast fitness was not above 0.5.

For U3C C46A G58C, the yeast fitness is 1.04.
